Assay results from the EternaBench riboswitch data.

Tested on: MS2 coat protein
Assay: apparent Kd, MS2 coat protein; higher = weaker binding; RNA-MaP array; FMN 200 µM where present
Procedure, shortened: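 Green signal was scaled to red-channel RNA signal and control-cluster median Fmax, and the apparent Kd was taken as the median of filtered per-cluster binding-curve fits. The binding series used SNAP-549-labelled MS2 coat protein from 0.7 or 1.5 nM, doubling to 3 µM, on designs transcribed by stalled E. coli RNA polymerase on Illumina sequencing-chip clusters. Each series ran without and then with constant ligand in 100 mM Tris-HCl pH 7.5, 80 mM KCl, 4 mM MgCl2, BSA, DTT, yeast tRNA and Tween-20.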

[1] = designed as: ON switch for flavin mononucleotide, no ligand
[2] = ligand present: flavin mononucleotide, designed as: ON switch for flavin mononucleotide
[3] = designed as: OFF switch for flavin mononucleotide, no ligand
[4] = ligand present: flavin mononucleotide, designed as: OFF switch for flavin mononucleotide

| Sequence | apparent Kd [1] [nM] | apparent Kd [2] [nM] | apparent Kd [3] [nM] | apparent Kd [4] [nM] |
| --- | --- | --- | --- | --- |
| CGCUGUCUCGCAGGAUAUGCAUUGGAUUACAAUGCAGAAGGGCGAUUACAUGAGGAUCACCCAUGUGUUGACAGUGAAGAAGAU | 113 | 25.5 | – | – |
| UGUCGGAGCAGAGGAUAUUACAUGAGGAUCACCCAUGUAUGAACCAAUAGCUGGUAACAGCAAUGUAAGAAGGCUGCUCCGACA | – | – | 14.1 | 176 |
| CAGCCCUGAGGAUAUCCAUCCUUGUACAUGAGGAUCACCCAUGUUCUCCUCUGGGCUUUGGGAGAAGGCAGGUAUC | – | – | 59.6 | 58.7 |
| AAAUUUAACGAAGGAUAUGGAUACAUGAGGAUCACCCAUGUUUAUUUUGUGAUCUUGUAUAAGUACCAGAAGGUCGUAUACAUA | – | – | 165 | 459 |
| GAGCCAUCGUGAGAUGGCUAACAUACAUGAGGAUCACCCAUGUAGGAUAUCGAUUGCUUUGCAGUCGAGAAGGACAUGUUUAAU | – | – | 26.3 | 43.1 |
| CAUGUCCUCACAGGAUAUGCACCACUUUGUGGUGCAGAAGGGUGGUAACAUGAGGAUCACCCAUGUGGACAUGAUAUAUUUAAU | 523 | 294 | – | – |
| AAUUUACAGCUAGGAUAUACAUGAGGAUCACCCAUGUAACGAUCGGAUCUUAUGAUCGUAUCCGUGUAGAAGGAGCAAAUAAGA | – | – | 6.46 | 6.39 |
| UAGUUAUUCACAGGAUAUCGCCUCUUAUUACAUGAGGAUCACCCAUGUUUACUUAGUUACAUGUUCGAGAAGGGUGUAGCCGUU | – | – | 491 | 554 |
| GGGAGUGGAGGGAAUAACAUGAGGAUCACCCAUGUAUGGGAGAGAAGGCAGAUUGGAGGGCGAUCUGAGGAUAUUUAGACUCUU | 13.1 | 10.7 | – | – |
| CAGCACGGAAACAAAGUCUUCGGACAUGAGGAUCACCCAUGUGAGGAUAUGCCUACUAAAAGUAGGCAGAAGGCACGCGUGCUG | – | – | 17.1 | 62.6 |
| AAUCCACAUGAGGAUCACCCAUGUCAGGAUAUCGCGCGCGCGUUUUCGGUCUUUCGCGCGAGAAGGGACGACUG | – | – | 16.1 | 18.8 |
| GGAUGACAAAGUCAUCCAAUUCGAACAUGAGGAUCACCCAUGUAGGAUAUGCUUCUCAAAGAGAAGCAGAAGGACAUGUGCUUU | – | – | 32.8 | 182 |
| CAUUAACAUGAGGAUCACCCAUGUGAGGAUAUGAUAUUACUAGGACGGCUGUAAUCAAUCAGAAGGCACAUCUU | – | – | 20.4 | 44.5 |
| CGUUUAUUUAUGGGAUUAUAUUAUGAGGAUAUCAAUAUUUAUUACAUGAGGAUCACCCAUGUUAAUGAGAAGGCAUAAUUAACG | 9.53 | 6.3 | – | – |
| GGAUGAGAAACUCAUCCAUAACGAACAUGAGGAUCACCCAUGUAGGAUAUGCUACUCAAAGAGUAGCAGAAGGACAUGUGUCUU | – | – | 29.6 | 144 |
| UCGUACAUUCGAGGAUAUCGGUGAUAAAUAAUACGAGAAGGCGAUUGUGGGCAUAACGCCUUAGACAUGAGGAUCACCCAUGUA | 75.6 | 51.5 | – | – |
| GAUCCGGUCAAGAGGAUUUUGGAGUGAGAAGGGAGGCUGCUACAUGAGGAUCACCCAUGUGAUACUCAGGAUAUUAGUCUACUA | 215 | 155 | – | – |
| GGAUUACAUGAGGAUCACCCAUGUGAGGAUAUCGAUGUCCUCAGUCGAGUGCGGGACUCGAGAAGGCACUUGGA | – | – | 77 | 57.5 |

| Sequence | apparent Kd [1] [nM] | apparent Kd [2] [nM] | apparent Kd [3] [nM] | apparent Kd [4] [nM] |
| --- | --- | --- | --- | --- |
| AAAAGUAGAGGAUAUACAUGAGGAUCACCCAUGUAGAAAGGAAGUGUAUAUAUGGCAUGUAGAAGGCUACAUGA | – | – | 32.1 | 34.4 |
| CGGGCGGGAGGAUAUGCGUGGAUUGUUCUCGUAUGGUGUCUACAUGAGGAUCACCCAUGUAGAAGGCUUGUUUG | – | – | 14.1 | 16.7 |
| CAGCUACCCAGUAUGGGUAUUUUUACAGAAGGCCAGGCACAUGAGGAUCACCCAUGUCAAGUUAUGGAGGAUAUGUUAGUGUAU | 8.25 | 4.76 | – | – |
| CGAAGUCCGUAGAAGGGUGACAUGAGGAUCACCCAUGUGCGAGCGGAGAGAGUCAGCGGCUCGCCACAGGAUAUACGGAGCACG | 103 | 29.1 | – | – |
| CCGGGUUAUGUUAGGAUAUGUAGGCCGCAACCGGAACAGAAGGGACAUGAGGAUCACCCAUGUGAUAUUCCCGG | – | – | 23.3 | 30.8 |
| CGUCAGUGAGGAUAUGGUAUCGUGUACAUGAGGAUCACCCAUGUUUCUUGGGACUAUAUACUAGAAGGCACUGACG | – | – | 16 | 35.3 |
| AAAGCGUGAGGAUAUGAGGCGCCGGGCCGGUUGGUGCGGAUUCAGAAGGCACAUGAGGAUCACCCAUGUAGGAA | – | – | 23.4 | 36.2 |
| AUGUUGUCAGGAUAUCUUACAUAACAAUCGUUGUUACCAUUGGAGAAGGGACAUGAGGAUCACCCAUGUUAGCC | – | – | 20.8 | 23 |
| ACAGCUGAAGGAUAUACUUGGGAAAAAAAAAAAAAAAAAAAACAUGAGGAUCACCCAUGUAGAAGGUCAGCUGA | – | – | 103 | 60 |
| UAUUAAUGCAAGGAUAUGCUUUUAAUUUUUUUUGCAGAAGGUGCAACAUGAGGAUCACCCAUGUUUCCGGGUAU | – | – | 26.5 | 39.1 |
| GGGCCGUAGUAGAAGGGAUAUACGAUUGGUAUAUCAGGAUAUACAUGAGGAUCACCCAUGUUCUAACAGUGAUAGUCCUCCCUA | – | – | 23 | 54.8 |
| GACUGGCAGCUAGGAUAUGGGCGAUCACAUGAGGAUCACCCAUGUCAACAUCAAAACAAGAUUAACCAGAAGGAGCCGCGGGUU | 16.1 | 110 | – | – |
| GUGUACAGAGGAUAUACAUGAGCUAGGAAACUAGCAACCUCACAUGAGGAUCACCCAUGUAGAAGGCUGUACAC | – | – | 32.7 | 25.8 |
| UGAUAGGACAGAGGAUAUACGUGCUAGAGAUACUAGCAAAAUAUCCUUACAUGAGGAUCACCCAUGUAGAAGGCUGUCCUAUCU | – | – | 20 | 20.2 |
| AAGUGCAUAGGAUAUAUAUGGAUAUACAUUUAUGUAGAACUACAUGAGGAUCACCCAUGUAGAAGGAUGCAAUA | – | – | 21.5 | 36.8 |
| UGGUCAUCAUCAGGAUAUUAACGUGGGCUACUUUAAGAAGGGAUAGUGGGAGAGGAUGUGAAACAUGAGGAUCACCCAUGUUGU | 15.7 | 12.3 | – | – |
| AAGGAUAGAGGAUAUACAUAGAUACAGAUUCAUGUGGUCCUACAUGAGGAUCACCCAUGUAGAAGGCUAUCCUA | – | – | 240 | 56.8 |
| AGCGUGUGAGGAUAUGCGGACUCCGGUAAAUCUGGAGUCCAGUAGAAGGCACAUGAGGAUCACCCAUGUGAGAU | – | – | 35.8 | 124 |
